Data: ChEMBL document CHEMBL1135850, “P1 Phenethyl peptide boronic acid inhibitors of HCV NS3 protease” (Bioorg Med Chem Lett, 2002)
Peptide text beside a SMILES is read from it. * marks the point of attachment. X3 = CC1(C)[C@@H]2C[C@H]3OB([C@H](CCc4cccc(C(F)(F)F)c4)N*)O[C@@]3(C)[C@H]1C2; X4 = CC1(C)[C@@H]2C[C@H]3OB([C@H](CCc4cccc(F)c4)N*)O[C@@]3(C)[C@H]1C2; X1 = CC1(C)[C@@H]2C[C@H]3OB([C@H](CCc4ccccc4F)N*)O[C@@]3(C)[C@H]1C2; X6 = CC1(C)[C@@H]2C[C@H]3OB([C@H](CCCc4ccccc4)N*)O[C@@]3(C)[C@H]1C2; X15 = CC1(C)[C@@H]2C[C@H]3OB([C@H](Cc4ccccc4)N*)O[C@@]3(C)[C@H]1C2; X12 = CC(C)CC[C@H](N*)B1O[C@@H]2C[C@@H]3C[C@@H](C3(C)C)[C@]2(C)O1; X9 = CC1(C)[C@@H]2C[C@H]3OB([C@@H](N*)c4ccccc4)O[C@@]3(C)[C@H]1C2; X11 = CCCCCC[C@H](N*)B1O[C@@H]2C[C@@H]3C[C@@H](C3(C)C)[C@]2(C)O1; X13 = CCCCC[C@H](N*)B1O[C@@H]2C[C@@H]3C[C@@H](C3(C)C)[C@]2(C)O1; X14 = CCCC[C@H](N*)B1O[C@@H]2C[C@@H]3C[C@@H](C3(C)C)[C@]2(C)O1

Legend:
NS3 = NS3 (Hepatitis C virus, UniProt A3EZJ3); experiment: Binding affinity against Hepatitis C virus NS3 protease; parameters: species or system Hepacivirus hominis
Method in brief: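 Continuous fluorescence assay with 4 nM NS3 protease plus NS4A cofactor peptide, in 50 mM Tris pH 7.0, 5 mM DTT, 50% glycerol, 2% CHAPS. Serially diluted inhibitors, given as boronic acid pinanediol esters, were preincubated with enzyme for 15 min. The reaction was started with the FRET ester substrate Ac-DED(EDANS)EEAbuψ[COO]ASK(DABCYL)-NH2 at ambient temperature and read at excitation 360 nm, emission 530 nm.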

Neutrophil elastase = biological target: T1, Neutrophil elastase (Homo sapiens, UniProt P08246); experiment: Inhibitory concentration against Human leukocyte Elastase
T1 sequence (P08246 whole entry): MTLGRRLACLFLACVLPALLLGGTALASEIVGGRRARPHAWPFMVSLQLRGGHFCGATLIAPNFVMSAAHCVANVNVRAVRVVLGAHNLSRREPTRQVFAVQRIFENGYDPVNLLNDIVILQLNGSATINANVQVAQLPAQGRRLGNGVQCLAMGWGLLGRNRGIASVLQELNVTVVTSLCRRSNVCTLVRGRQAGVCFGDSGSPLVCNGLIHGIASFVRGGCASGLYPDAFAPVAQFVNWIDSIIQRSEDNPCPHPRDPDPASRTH
Method in brief: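 Human neutrophil elastase (stock 1 mg/mL in PBS with 10% glycerol) with MeO-Suc-Ala-Ala-Pro-Val-p-nitroanilide substrate in PBS at room temperature, DMSO ≤2%. Inhibitors were tested as pinanediol esters. Substrate hydrolysis was followed at 405 nm to derive kinetic parameters.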

Structure (SMILES)	Ki (NS3) [nM]	IC50 (Neutrophil elastase) [nM]
Cc1ccc(CC[C@H](NC(=O)[C@@H]2CCCN2C(=O)[C@@H](NC(=O)[C@@H](NC(=O)[C@H](CCC(=O)O)NC(=O)[C@@H](N)CC(=O)O)C(C)C)C(C)C)B2O[C@@H]3C[C@@H]4C[C@@H](C4(C)C)[C@]3(C)O2)cc1	17	–
CC(C)[C@H](NC(=O)[C@H](CCC(=O)O)NC(=O)[C@@H](N)CC(=O)O)C(=O)N[C@H](C(=O)N1CCC[C@@H]1C(=O)N[C@@H](CCc1ccc(C(C)(C)C)cc1)B1O[C@@H]2C[C@@H]3C[C@@H](C3(C)C)[C@]2(C)O1)C(C)C	–	340
CC(C)CC[C@H](NC(=O)[C@@H]1CCCN1C(=O)[C@@H](NC(=O)[C@@H](NC(=O)[C@H](CCC(=O)O)NC(=O)[C@@H](N)CC(=O)O)C(C)C)C(C)C)B1O[C@@H]2C[C@@H]3C[C@@H](C3(C)C)[C@]2(C)O1 (H-DEVVP-X12)	39	–
CC(C)[C@H](NC(=O)[C@H](CCC(=O)O)NC(=O)[C@@H](N)CC(=O)O)C(=O)N[C@H](C(=O)N1CCC[C@H]1C(=O)N[C@@H](CCc1ccccc1F)B1O[C@@H]2C[C@@H]3C[C@@H](C3(C)C)[C@]2(C)O1)C(C)C (H-DEVVP-X1)	18	–
CC(C)[C@H](NC(=O)[C@H](CCC(=O)O)NC(=O)[C@@H](N)CC(=O)O)C(=O)N[C@H](C(=O)N1CCC[C@@H]1C(=O)N[C@@H](CCc1ccccc1)B1O[C@@H]2C[C@@H]3C[C@@H](C3(C)C)[C@]2(C)O1)C(C)C	–	3500
CC(C)CCC[C@H](NC(=O)[C@H]1CCCN1C(=O)[C@@H](NC(=O)[C@@H](NC(=O)[C@H](CCC(=O)O)NC(=O)[C@@H](N)CC(=O)O)C(C)C)C(C)C)B1O[C@@H]2C[C@@H]3C[C@@H](C3(C)C)[C@]2(C)O1	–	7300
CCCCC[C@H](NC(=O)[C@@H]1CCCN1C(=O)[C@@H](NC(=O)[C@@H](NC(=O)[C@H](CCC(=O)O)NC(=O)[C@@H](N)CC(=O)O)C(C)C)C(C)C)B1O[C@@H]2C[C@@H]3C[C@@H](C3(C)C)[C@]2(C)O1 (H-DEVVP-X13)	12	–
CC(C)C[C@H](NC(=O)[C@H]1CCCN1C(=O)[C@@H](NC(=O)[C@@H](NC(=O)[C@H](CCC(=O)O)NC(=O)[C@@H](N)CC(=O)O)C(C)C)C(C)C)B1O[C@@H]2C[C@@H]3C[C@@H](C3(C)C)[C@]2(C)O1	–	60
CCCCCC[C@H](NC(=O)[C@@H]1CCCN1C(=O)[C@@H](NC(=O)[C@@H](NC(=O)[C@H](CCC(=O)O)NC(=O)[C@@H](N)CC(=O)O)C(C)C)C(C)C)B1O[C@@H]2C[C@@H]3C[C@@H](C3(C)C)[C@]2(C)O1 (H-DEVVP-X11)	13	–
CC(C)[C@H](NC(=O)[C@H](CCC(=O)O)NC(=O)[C@@H](N)CC(=O)O)C(=O)N[C@H](C(=O)N1CCC[C@@H]1C(=O)N[C@@H](CCc1ccc(-c2ccccc2)cc1)B1O[C@@H]2C[C@@H]3C[C@@H](C3(C)C)[C@]2(C)O1)C(C)C	–	900
CC(C)[C@H](NC(=O)[C@H](CCC(=O)O)NC(=O)[C@@H](N)CC(=O)O)C(=O)N[C@H](C(=O)N1CCC[C@@H]1C(=O)N[C@@H](CCc1ccc(F)cc1)B1O[C@@H]2C[C@@H]3C[C@@H](C3(C)C)[C@]2(C)O1)C(C)C	–	800
CC[C@H](NC(=O)[C@@H]1CCCN1C(=O)[C@@H](NC(=O)[C@@H](NC(=O)[C@H](CCC(=O)O)NC(=O)[C@@H](N)CC(=O)O)C(C)C)C(C)C)B1O[C@@H]2C[C@@H]3C[C@@H](C3(C)C)[C@]2(C)O1	8	–
CC(C)C[C@H](NC(=O)[C@@H]1CCCN1C(=O)[C@@H](NC(=O)[C@@H](NC(=O)[C@H](CCC(=O)O)NC(=O)[C@@H](N)CC(=O)O)C(C)C)C(C)C)B1O[C@@H]2C[C@@H]3C[C@@H](C3(C)C)[C@]2(C)O1	8	–
CC(C)[C@H](NC(=O)[C@H](CCC(=O)O)NC(=O)[C@@H](N)CC(=O)O)C(=O)N[C@H](C(=O)N1CCC[C@H]1C(=O)N[C@@H](CCCCc1ccccc1)B1O[C@@H]2C[C@@H]3C[C@@H](C3(C)C)[C@]2(C)O1)C(C)C	10	–
Cc1cccc(CC[C@H](NC(=O)[C@@H]2CCCN2C(=O)[C@@H](NC(=O)[C@@H](NC(=O)[C@H](CCC(=O)O)NC(=O)[C@@H](N)CC(=O)O)C(C)C)C(C)C)B2O[C@@H]3C[C@@H]4C[C@@H](C4(C)C)[C@]3(C)O2)c1	34	–
CC(C)[C@H](NC(=O)[C@H](CCC(=O)O)NC(=O)[C@@H](N)CC(=O)O)C(=O)N[C@H](C(=O)N1CCC[C@H]1C(=O)N[C@@H](CCc1ccccc1)B1O[C@@H]2C[C@@H]3C[C@@H](C3(C)C)[C@]2(C)O1)C(C)C	8	–
CC(C)[C@H](NC(=O)[C@H](CCC(=O)O)NC(=O)[C@@H](N)CC(=O)O)C(=O)N[C@H](C(=O)N1CCC[C@H]1C(=O)N[C@H](B1O[C@@H]2C[C@@H]3C[C@@H](C3(C)C)[C@]2(C)O1)c1ccccc1)C(C)C (H-DEVVP-X9)	900	–
CC(C)[C@H](NC(=O)[C@H](CCC(=O)O)NC(=O)[C@@H](N)CC(=O)O)C(=O)N[C@H](C(=O)N1CCC[C@H]1C(=O)N[C@@H](Cc1ccccc1)B1O[C@@H]2C[C@@H]3C[C@@H](C3(C)C)[C@]2(C)O1)C(C)C (H-DEVVP-X15)	500	–
CC(C)[C@H](NC(=O)[C@H](CCC(=O)O)NC(=O)[C@@H](N)CC(=O)O)C(=O)N[C@H](C(=O)N1CCC[C@H]1C(=O)N[C@@H](CCc1cccc(C(F)(F)F)c1)B1O[C@@H]2C[C@@H]3C[C@@H](C3(C)C)[C@]2(C)O1)C(C)C (H-DEVVP-X3)	25	–
CC(C)[C@H](NC(=O)[C@H](CCC(=O)O)NC(=O)[C@@H](N)CC(=O)O)C(=O)N[C@H](C(=O)N1CCC[C@H]1C(=O)N[C@@H](CCc1ccc(O)cc1)B1O[C@@H]2C[C@@H]3C[C@@H](C3(C)C)[C@]2(C)O1)C(C)C	8	–
CC(C)[C@H](NC(=O)[C@H](CCC(=O)O)NC(=O)[C@@H](N)CC(=O)O)C(=O)N[C@H](C(=O)N1CCC[C@H]1C(=O)N[C@@H](CCCc1ccccc1)B1O[C@@H]2C[C@@H]3C[C@@H](C3(C)C)[C@]2(C)O1)C(C)C (H-DEVVP-X6)	200	–
CCCC[C@H](NC(=O)[C@@H]1CCCN1C(=O)[C@@H](NC(=O)[C@@H](NC(=O)[C@H](CCC(=O)O)NC(=O)[C@@H](N)CC(=O)O)C(C)C)C(C)C)B1O[C@@H]2C[C@@H]3C[C@@H](C3(C)C)[C@]2(C)O1 (H-DEVVP-X14)	11	–
CC(C)[C@H](NC(=O)[C@H](CCC(=O)O)NC(=O)[C@@H](N)CC(=O)O)C(=O)N[C@H](C(=O)N1CCC[C@H]1C(=O)N[C@@H](CCc1cccc(F)c1)B1O[C@@H]2C[C@@H]3C[C@@H](C3(C)C)[C@]2(C)O1)C(C)C (H-DEVVP-X4)	9	–

The remaining lines, values ahead:

Ki (NS3) [nM]	IC50 (Neutrophil elastase) [nM]	Structure (SMILES)
2	–	CC(C)[C@H](NC(=O)[C@H](CCC(=O)O)NC(=O)[C@@H](N)CC(=O)O)C(=O)N[C@H](C(=O)N1CCC[C@H]1C(=O)N[C@@H](CCc1ccc(Cl)cc1)B1O[C@@H]2C[C@@H]3C[C@@H](C3(C)C)[C@]2(C)O1)C(C)C
3	–	CC(C)[C@H](NC(=O)[C@H](CCC(=O)O)NC(=O)[C@@H](N)CC(=O)O)C(=O)N[C@H](C(=O)N1CCC[C@H]1C(=O)N[C@@H](CCc1ccc(C2CCCCC2)cc1)B1O[C@@H]2C[C@@H]3C[C@@H](C3(C)C)[C@]2(C)O1)C(C)C
7	–	CC(C)[C@H](NC(=O)[C@H](CCC(=O)O)NC(=O)[C@@H](N)CC(=O)O)C(=O)N[C@H](C(=O)N1CCC[C@H]1C(=O)N[C@@H](CCc1ccc(-c2ccccc2)cc1)B1O[C@@H]2C[C@@H]3C[C@@H](C3(C)C)[C@]2(C)O1)C(C)C
5	–	CC(C)c1ccc(CC[C@H](NC(=O)[C@@H]2CCCN2C(=O)[C@@H](NC(=O)[C@@H](NC(=O)[C@H](CCC(=O)O)NC(=O)[C@@H](N)CC(=O)O)C(C)C)C(C)C)B2O[C@@H]3C[C@@H]4C[C@@H](C4(C)C)[C@]3(C)O2)cc1
3	–	CC(C)[C@H](NC(=O)[C@H](CCC(=O)O)NC(=O)[C@@H](N)CC(=O)O)C(=O)N[C@H](C(=O)N1CCC[C@H]1C(=O)N[C@@H](CCc1ccc(Oc2ccccc2)cc1)B1O[C@@H]2C[C@@H]3C[C@@H](C3(C)C)[C@]2(C)O1)C(C)C
7	–	CC(C)CCC[C@H](NC(=O)[C@@H]1CCCN1C(=O)[C@@H](NC(=O)[C@@H](NC(=O)[C@H](CCC(=O)O)NC(=O)[C@@H](N)CC(=O)O)C(C)C)C(C)C)B1O[C@@H]2C[C@@H]3C[C@@H](C3(C)C)[C@]2(C)O1
4	–	CC(C)[C@H](NC(=O)[C@H](CCC(=O)O)NC(=O)[C@@H](N)CC(=O)O)C(=O)N[C@H](C(=O)N1CCC[C@H]1C(=O)N[C@@H](CCc1ccc(Br)cc1)B1O[C@@H]2C[C@@H]3C[C@@H](C3(C)C)[C@]2(C)O1)C(C)C
6	–	CC(C)[C@H](NC(=O)[C@H](CCC(=O)O)NC(=O)[C@@H](N)CC(=O)O)C(=O)N[C@H](C(=O)N1CCC[C@H]1C(=O)N[C@@H](CCc1ccc(F)cc1)B1O[C@@H]2C[C@@H]3C[C@@H](C3(C)C)[C@]2(C)O1)C(C)C
3	–	CC(C)[C@H](NC(=O)[C@H](CCC(=O)O)NC(=O)[C@@H](N)CC(=O)O)C(=O)N[C@H](C(=O)N1CCC[C@H]1C(=O)N[C@@H](CCc1ccc(C(C)(C)C)cc1)B1O[C@@H]2C[C@@H]3C[C@@H](C3(C)C)[C@]2(C)O1)C(C)C
2	–	CC(C)[C@H](NC(=O)[C@H](CCC(=O)O)NC(=O)[C@@H](N)CC(=O)O)C(=O)N[C@H](C(=O)N1CCC[C@H]1C(=O)N[C@@H](CCc1ccc(C(F)(F)F)cc1)B1O[C@@H]2C[C@@H]3C[C@@H](C3(C)C)[C@]2(C)O1)C(C)C
3	–	COc1ccc(CC[C@H](NC(=O)[C@@H]2CCCN2C(=O)[C@@H](NC(=O)[C@@H](NC(=O)[C@H](CCC(=O)O)NC(=O)[C@@H](N)CC(=O)O)C(C)C)C(C)C)B2O[C@@H]3C[C@@H]4C[C@@H](C4(C)C)[C@]3(C)O2)cc1
